In ChEMBL document CHEMBL3808291, “Bifunctional Peptide-Based Opioid Agonist-Nociceptin Antagonist Ligands for Dual Treatment of Acute and Neuropathic Pain” (J Med Chem, 2016):
Active and inactive are the calls of the source. Numbered stars: 1 amine (or outer) side, 2 acyl side, 3 side chain; on linkers, the order of the positions; unused ones are H or OH. Square brackets hold non-standard residues; d marks the D form. Peptide text beside a SMILES is read from it. X1 = O=C1[C@@H](N[*:1])Cc2ccccc2CN1CCC(=O)[*:2]; Phe(4-F) = N[C@@H](Cc1ccc(F)cc1)C(=O)O; Dmt = Cc1cc(O)cc(C)c1C[C@H](N)C(=O)O

Columns and labels:
Mus musculus [1] = assay: Antiallodynic activity in albino Swiss CD1 IGS mouse model of streptozocin-induced type1 diabetic neuropathic pain assessed as increase in mechanical threshold for paw withdrawal at 0.005 nmol, it administered on day 10 after STZ injection measured at 30 mins post dose by Von Frey test; assay type: functional, organism-based
Method in brief: (§1)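 Male CD-1 mice (30–35 g). CCI: sciatic constriction injury, tested on days 7–16 after surgery. STZ diabetes: single ip streptozocin 200 mg/kg; mice with glucose >300 mg/dL included, tested on day 10. Drug in water for injection, given it (5 µL, L5–L6 lumbar puncture) to conscious mice. von Frey (cutoff 6 g) or cold plate (2 °C, 30 s cutoff, paw lift) at 30, 90, 180 min; 6–8 mice/group.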

Mus musculus [2] = assay: Antiallodynic activity in intrathecally dosed albino Swiss CD1 IGS mouse model of chronic constriction injury-induced neuropathic pain assessed as increase in mechanical threshold for paw withdrawal administered on day 7 to 16 after CCI surgery measured 30 mins post dose by Von Frey test; assay type: functional
Method in brief: (§2)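 Male Albino Swiss CD-1 mice (30–35 g), sciatic chronic constriction injury under chloral hydrate; tested days 7–16 post-surgery. Compound in water for injection, 5 µL intrathecal by lumbar puncture L5–L6 in awake mice.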

Mus musculus [3] = assay: Antihyperalgesic activity in intrathecally dosed albino Swiss CD1 IGS mouse model of chronic constriction injury-induced neuropathic pain assessed as increase in paw withdrawal latency administered on day 7 to 16 after CCI surgery measured 30 mins post dose by cold plate test; assay type: functional; method in brief: as §2
Mus musculus [4] = assay: Neurotoxicity in intrathecally dosed albino Swiss CD1 IGS mouse assessed as motor impairment measured after 15 to 120 mins post dose by rotarod test; assay type: toxicity, organism-based; details: in vivo, icv_or_intrathecal
Method in brief: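 Intrathecal dosing (water for injection, 5 µL) to male CD-1 mice. After three training sessions, mice placed on accelerating rod (2 to 40 rpm over 300 s cutoff); tested 15 and 120 min after injection.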

Mus musculus [5] = assay: Antiallodynic activity in albino Swiss CD1 IGS mouse model of streptozocin-induced type1 diabetic neuropathic pain assessed as increase in mechanical threshold for paw withdrawal at 0.005 nmol, it administered on day 10 after STZ injection measured at 180 mins post dose by Von Frey test; assay type: functional, organism-based; method in brief: as §1
Mus musculus [6] = assay: Antihyperalgesic activity in albino Swiss CD1 IGS mouse model of streptozocin-induced type1 diabetic neuropathic pain assessed as increase in paw withdrawal latency at 0.005 nmol, it administered on day 10 after STZ injection measured at 180 mins post dose by […]; assay type: functional, organism-based; method in brief: as §1
Nociceptin receptor [7] = target: T1, Nociceptin receptor (Homo sapiens, UniProt P41146); assay: Displacement of [3H]OFQ/nociceptin from human nociceptin receptor expressed in HEK293 cell membrane incubated for 1 hr by TopCount scintillation counting method; assay type: cell membranes
T1 sequence (P41146 whole entry): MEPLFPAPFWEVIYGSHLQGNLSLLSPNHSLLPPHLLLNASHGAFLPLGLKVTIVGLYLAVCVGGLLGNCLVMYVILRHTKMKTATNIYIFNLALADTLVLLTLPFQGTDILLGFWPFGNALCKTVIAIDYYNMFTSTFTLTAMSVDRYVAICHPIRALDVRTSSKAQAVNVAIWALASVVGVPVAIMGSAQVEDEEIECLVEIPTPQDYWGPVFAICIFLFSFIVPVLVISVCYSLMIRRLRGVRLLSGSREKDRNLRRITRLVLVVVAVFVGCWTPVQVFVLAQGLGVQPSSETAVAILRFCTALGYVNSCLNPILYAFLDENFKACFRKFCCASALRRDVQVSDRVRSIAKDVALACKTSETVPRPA

Nociceptin receptor [8] = target: T1, Nociceptin receptor; assay: Agonist activity at human nociceptin receptor expressed in CHO cell membrane incubated for 60 mins by [35S]GTPgammaS binding assay relative to control; assay type: functional, cell membranes
Mus musculus [9] = organism: Mus musculus; assay: Neurotoxicity in albino Swiss CD1 IGS mouse assessed as motor impairment at 0.5 nmol, it measured after 15 to 120 mins post dose by rotarod test; assay type: toxicity, organism-based; details: in vivo, icv_or_intrathecal
Method in brief: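 CD-1 mice given intrathecal compound (5 µL, L5–L6), tested at 15 and 120 min on accelerating rotarod, 2 to 40 rpm over 300 s cutoff, after three training sessions.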

Nociceptin receptor [10] = target: T1, Nociceptin receptor; assay: Antagonist activity at human nociceptin receptor expressed in HEK293 cells assessed as inhibition of OFQ/nociceptin-induced suppression of cAMP accumulation up to 20 uM preincubated for 15 mins followed by OFQ/nociceptin addition by luciferase reporter gene assay; assay type: functional, cell-based
Nociceptin receptor [11] = target: T1, Nociceptin receptor; assay: Agonist activity at human nociceptin receptor expressed in HEK293 cells assessed as inhibition of forskolin-stimulated cAMP production up to 10 uM preincubated for 15 mins followed by forskolin addition measured for 90 mins by luciferase reporter gene assay; assay type: functional, cell-based
Method in brief: (§3)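 HEK293 cells stably expressing human NOP and GloSensor, in Hepes buffer pH 7.4 with 1 mM d-luciferin, pre-equilibrated 2 h at 25 °C. Compound at various concentrations added 15 min before forskolin (0.5 µM final); luminescence read kinetically for 90 min at 25 °C with 0.5 mM IBMX. At least two experiments in duplicate.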

Mus musculus [12] = assay: Antiallodynic activity in albino Swiss CD1 IGS mouse model of streptozocin-induced type1 diabetic neuropathic pain assessed as increase in mechanical threshold for paw withdrawal at 0.007 nmol, it administered on day 10 after STZ injection measured at 30 mins post dose by Von Frey test; assay type: functional, organism-based
Method in brief: (§4)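 Male Albino Swiss CD-1 mice made diabetic by single ip streptozocin 200 mg/kg; glucose >300 mg/dL required; tested day 10. Compound in water for injection, 5 µL intrathecal at L5–L6; von Frey or cold plate (2 °C, 30 s cutoff) at 30, 90, 180 min; 6–8 mice per group.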

Mus musculus [13] = assay: Antiallodynic activity in albino Swiss CD1 IGS mouse model of streptozocin-induced type1 diabetic neuropathic pain assessed as increase in mechanical threshold for paw withdrawal at 0.007 nmol, it administered on day 10 after STZ injection measured at 180 mins post dose by Von Frey test; assay type: functional, organism-based; method in brief: as §4
Mus musculus [14] = assay: Antihyperalgesic activity in albino Swiss CD1 IGS mouse model of streptozocin-induced type1 diabetic neuropathic pain assessed as increase in paw withdrawal latency at 0.007 nmol, it administered on day 10 after STZ injection measured at 180 mins post dose by […]; assay type: functional, organism-based; method in brief: as §4
Nociceptin receptor [15] = target: T1, Nociceptin receptor; assay: Partial agonist activity at human nociceptin receptor expressed in HEK293 cells assessed as inhibition of forskolin-stimulated cAMP production preincubated for 15 mins followed by forskolin addition measured for 90 mins by luciferase reporter gene assay relative to nociceptin; assay type: functional, cell-based; method in brief: as §3
Mus musculus [16] = assay: Antiallodynic activity in albino Swiss CD1 IGS mouse model of streptozocin-induced type1 diabetic neuropathic pain assessed as increase in mechanical threshold for paw withdrawal at 0.008 nmol, it administered on day 10 after STZ injection measured at 30 mins post dose by Von Frey test; assay type: functional, organism-based; method in brief: as §4
Mus musculus [17] = assay: Antiallodynic activity in albino Swiss CD1 IGS mouse model of streptozocin-induced type1 diabetic neuropathic pain assessed as increase in mechanical threshold for paw withdrawal at 0.008 nmol, it administered on day 10 after STZ injection measured at 180 mins post dose by Von Frey test; assay type: functional, organism-based; method in brief: as §4
Mus musculus [18] = assay: Antihyperalgesic activity in albino Swiss CD1 IGS mouse model of streptozocin-induced type1 diabetic neuropathic pain assessed as increase in paw withdrawal latency at 0.008 nmol, it administered on day 10 after STZ injection measured at 180 mins post dose by […]; assay type: functional, organism-based; method in brief: as §4
Mus musculus [19] = assay: Antinociceptive activity in C57BL6 mouse model of acute pain assessed as increase in withdrawal latency from radiant heat source at 390 nmol/kg, iv measured after 15 to 30 mins by tail flick assay; assay type: functional, organism-based
Method in brief: (§5)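 Male C57BL6 mice (20–25 g); compound or saline given iv into tail vein (po also tested). Radiant heat on ventral tail, latency to withdrawal/shaking recorded at baseline and 5, 15, 30, 60, 120 min (later points also reported); normalized as %MPE; 8–10 mice per group.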

Mus musculus [20] = assay: Antinociceptive activity in C57BL6 mouse model of acute pain assessed as increase in withdrawal latency from radiant heat source at 390 nmol/kg, iv measured after 60 mins by tail flick assay; assay type: functional, organism-based; method in brief: as §5
Mus musculus [21] = assay: Antiallodynic activity in albino Swiss CD1 IGS mouse model of chronic constriction injury-induced neuropathic pain assessed as increase in mechanical threshold for paw withdrawal at 10 ug, it administered on day 7 to 16 after CCI surgery measured 30 mins post dose by Von Frey test relative to control; assay type: functional
Mus musculus [22] = assay: Antihyperalgesic activity in albino Swiss CD1 IGS mouse model of chronic constriction injury-induced neuropathic pain assessed as increase in paw withdrawal latency at 10 ug, it administered on day 7 to 16 after CCI surgery measured 30 mins post dose by cold plate test relative to control; assay type: functional
Mus musculus [23] = assay: Antinociceptive activity in C57BL6 mouse model of acute pain assessed as increase in withdrawal latency from radiant heat source at 10 ug, iv measured after 5 to 120 mins by tail flick assay relative to control; assay type: functional
Mus musculus [24] = assay: Antinociceptive activity in C57BL6 mouse model of acute pain assessed as increase in withdrawal latency from radiant heat source at >10 ug, iv measured after 5 to 120 mins by tail flick assay relative to control; assay type: functional
Mus musculus [25] = assay: Antinociceptive activity in iv dosed C57BL6 mouse model of acute pain assessed as increase in withdrawal latency from radiant heat source measured after 5 to 120 mins by tail flick assay; assay type: functional, organism-based
Method in brief: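 Male C57BL6 mice (20–25 g), restrained; compound or saline control injected intravenously into tail vein. Radiant heat light beam applied to ventral tail; latency to withdrawal or tail shake recorded at baseline and 5, 15, 30, 60, 120 min post-injection. Latencies normalized as %MPE (mean ± SEM); groups of 8–10 mice.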

Mus musculus [26] = assay: Antiallodynic activity in albino Swiss CD1 IGS mouse model of chronic constriction injury-induced neuropathic pain assessed as increase in mechanical threshold for paw withdrawal at >10 ug, it administered on day 7 to 16 after CCI surgery measured 30 mins post dose by Von Frey test relative to control; assay type: functional
Mus musculus [27] = assay: Antihyperalgesic activity in albino Swiss CD1 IGS mouse model of chronic constriction injury-induced neuropathic pain assessed as increase in paw withdrawal latency at >10 ug, it administered on day 7 to 16 after CCI surgery measured 30 mins post dose by cold plate test relative to control; assay type: functional

Cc1cc(O)cc(C)c1C[C@H](NC(=O)[C@H](Cc1ccc(O)cc1)NC(=O)[C@H](CCCNC(=N)N)NC(=O)CCN1Cc2ccccc2C[C@H](NC(=O)[C@@H](CCCNC(=N)N)NC(=O)[C@@H](N)Cc2c(C)cc(O)cc2C)C1=O)C(=O)N[C@@H](CCCNC(=N)N)C(=O)N[C@@H](Cc1c[nH]c2ccccc12)C(=O)N[C@@H](CCCNC(=N)N)C(N)=O (H-[Dmt][dR][X1]RY[Dmt]RWR-NH2)
Activity (Mus musculus [1]): Active
ED50 (Mus musculus [2]): 0.0009 nmol
ED50 (Mus musculus [3]): 0.005 nmol
Activity (Mus musculus [4]): Non-toxic
Activity (Mus musculus [5]): inactive
Activity (Mus musculus [6]): inactive

Cc1cc(O)cc(C)c1C[C@H](N)C(=O)N[C@H](CCCNC(=N)N)C(=O)N[C@H]1Cc2ccccc2CN(CCC(=O)N[C@@H](CCCNC(=N)N)C(=O)N[C@@H](Cc2ccc(O)cc2)C(=O)N[C@@H](Cc2ccc(O)cc2)C(=O)N[C@@H](CCCNC(=N)N)C(=O)N[C@@H](Cc2c[nH]c3ccccc23)C(=O)N[C@@H](CCCNC(=N)N)C(N)=O)C1=O (H-[Dmt][dR][X1]RYYRWR-NH2)
Activity (Mus musculus [1]): Active
Ki (Nociceptin receptor [7]): 0.047 µM
ED50 (Mus musculus [2]): 0.0009 nmol
ED50 (Mus musculus [3]): 0.002 nmol
Activity (Mus musculus [4]): Non-toxic
Activity (Mus musculus [5]): inactive
Activity (Mus musculus [6]): inactive

CC(=O)N[C@@H](CCCNC(=N)N)C(=O)N[C@@H](Cc1ccc(O)cc1)C(=O)N[C@@H](Cc1ccc(F)cc1)C(=O)N[C@@H](CCCNC(=N)N)C(=O)N[C@@H](Cc1c[nH]c2ccccc12)C(=O)N[C@@H](CCCNC(=N)N)C(N)=O (Ac-RY[Phe(4-F)]RWR-NH2)
Activity (Nociceptin receptor [8]): 70%

Cc1cc(O)cc(C)c1C[C@H](N)C(=O)N[C@H](CCCNC(=N)N)C(=O)N[C@H]1Cc2ccccc2CN(CCC(=O)N[C@@H](CCCNC(=N)N)C(=O)N[C@@H](Cc2ccc(O)cc2)C(=O)N[C@@H](Cc2ccc(F)cc2)C(=O)N[C@@H](CCCNC(=N)N)C(=O)N[C@@H](Cc2c[nH]c3ccccc23)C(=O)N[C@@H](CCCNC(=N)N)C(N)=O)C1=O (H-[Dmt][dR][X1]RY[Phe(4-F)]RWR-NH2)
Activity (Mus musculus [1]): Active
Activity (Mus musculus [9]): Toxic
Activity (Mus musculus [5]): inactive
Activity (Mus musculus [6]): inactive

CC[C@H](C)[C@H](NC(=O)[C@H](CCCNC(=N)N)NC(=O)[C@H](Cc1ccc(O)cc1)NC(=O)[C@H](Cc1ccc(O)cc1)NC(=O)[C@@H](N)CCCNC(=N)N)C(=O)N[C@@H](CCCCN)C(N)=O
inhibition (Nociceptin receptor [10]): inactive
Activity (Nociceptin receptor [11]): inactive
Activity (Mus musculus [4]): Non-toxic
Activity (Mus musculus [12]): Active
Activity (Mus musculus [13]): inactive
Activity (Mus musculus [14]): inactive

CC[C@H](C)[C@@H](NC(=O)[C@H](CCCNC(=N)N)NC(=O)[C@H](Cc1ccc(O)cc1)NC(=O)[C@H](Cc1ccc(O)cc1)NC(=O)[C@H](CCCNC(=N)N)NC(C)=O)C(=O)N[C@@H](CCCCN)C(N)=O
inhibition (Nociceptin receptor [10]): inactive
inhibition (Nociceptin receptor [15]): 70%
Activity (Mus musculus [16]): Active
Activity (Mus musculus [17]): inactive
Activity (Mus musculus [18]): inactive

CN1CC[C@]23c4c5ccc(O)c4O[C@H]2[C@@H](O)C=C[C@H]3[C@H]1C5 [MORPHINE]
Activity (Mus musculus [19]): Active
Activity (Mus musculus [20]): inactive
ED50 (Mus musculus [2]): 7 nmol
ED50 (Mus musculus [3]): 7.46 nmol
MPE (Mus musculus [21]): 36.5%
MPE (Mus musculus [22]): 30.15%
MPE (Mus musculus [23]): 63.8%
MPE (Mus musculus [24]): 100%
Activity (Mus musculus [25]): Dose-dependent effect
MPE (Mus musculus [26]): 50%
MPE (Mus musculus [27]): 50%
